# From ChEMBL document CHEMBL1148356, “Synthesis and biological evaluation of 3-heterocyclyl-7,8,9,10-tetrahydro-(7,10-ethano)-1,2,4-triazolo[3,4-a]phthalazines and analogues as subtype-selective inverse agonists for the GABA(A)alpha5 benzodiazepine binding site” (J Med Chem, 2004)
# Target: T1, GABA-A receptor; alpha-1/beta-3/gamma-2 (Homo sapiens, UniProt P14867+P18507+P28472)
# T1 sequence (P14867 whole entry): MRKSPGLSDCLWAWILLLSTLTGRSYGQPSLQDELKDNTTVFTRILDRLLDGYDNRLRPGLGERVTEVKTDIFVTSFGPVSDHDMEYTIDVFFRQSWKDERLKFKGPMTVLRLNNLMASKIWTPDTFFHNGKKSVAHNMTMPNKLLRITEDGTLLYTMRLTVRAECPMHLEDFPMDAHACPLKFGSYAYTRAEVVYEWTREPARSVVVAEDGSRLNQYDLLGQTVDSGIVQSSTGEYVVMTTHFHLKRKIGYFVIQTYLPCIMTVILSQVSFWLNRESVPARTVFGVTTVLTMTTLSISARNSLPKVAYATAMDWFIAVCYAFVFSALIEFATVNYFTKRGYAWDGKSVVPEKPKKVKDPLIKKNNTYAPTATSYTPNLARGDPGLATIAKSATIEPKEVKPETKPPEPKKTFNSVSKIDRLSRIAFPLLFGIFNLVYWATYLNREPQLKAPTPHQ
# T1 sequence (P18507 whole entry): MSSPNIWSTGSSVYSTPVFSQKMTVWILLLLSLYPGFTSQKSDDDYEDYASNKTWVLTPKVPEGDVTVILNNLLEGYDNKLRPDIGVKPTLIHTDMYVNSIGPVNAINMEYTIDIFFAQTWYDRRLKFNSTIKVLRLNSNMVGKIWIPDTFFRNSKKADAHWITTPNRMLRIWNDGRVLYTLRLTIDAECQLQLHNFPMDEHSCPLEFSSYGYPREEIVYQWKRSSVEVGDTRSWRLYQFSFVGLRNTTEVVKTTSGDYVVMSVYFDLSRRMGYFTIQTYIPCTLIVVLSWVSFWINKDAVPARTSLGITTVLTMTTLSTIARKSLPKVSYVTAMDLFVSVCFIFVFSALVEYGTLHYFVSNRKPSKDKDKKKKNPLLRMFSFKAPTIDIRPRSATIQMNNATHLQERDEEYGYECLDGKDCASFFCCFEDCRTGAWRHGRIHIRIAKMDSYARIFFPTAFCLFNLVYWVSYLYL
# T1 sequence (P28472 whole entry): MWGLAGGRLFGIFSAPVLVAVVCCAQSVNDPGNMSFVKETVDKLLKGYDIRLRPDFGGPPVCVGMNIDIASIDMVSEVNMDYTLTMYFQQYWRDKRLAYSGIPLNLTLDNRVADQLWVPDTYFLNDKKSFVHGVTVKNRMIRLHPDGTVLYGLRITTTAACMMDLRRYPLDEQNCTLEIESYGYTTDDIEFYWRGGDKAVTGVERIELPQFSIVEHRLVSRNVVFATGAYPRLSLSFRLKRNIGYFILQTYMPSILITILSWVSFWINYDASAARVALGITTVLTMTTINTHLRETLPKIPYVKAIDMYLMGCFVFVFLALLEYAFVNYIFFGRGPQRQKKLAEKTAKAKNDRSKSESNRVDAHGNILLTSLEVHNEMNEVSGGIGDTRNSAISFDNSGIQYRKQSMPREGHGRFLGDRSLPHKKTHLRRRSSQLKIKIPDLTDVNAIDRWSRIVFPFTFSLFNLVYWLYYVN
# Assay: Binding affinity towards human alpha-1-beta-3-gamma-2 GABA-A receptor using [3H]Ro-151788 expressed in L(tk-) cells
# Type: cell-based
# Details: not given
row,SMILES,Ki
1,Cc1noc(-c2nnc3c4c(c(OCc5ccccn5)nn23)C2CCC4CC2)n1,28.2 nM
2,Cc1noc(-c2nnc3c4c(c(OCc5ncc[nH]5)nn23)C2CCC4CC2)n1,159 nM
3,Cc1cccc(COc2nn3c(-c4ccccn4)nnc3c3c2C2CCC3CC2)n1,518 nM
4,Cc1cccc(COc2nn3c(-c4ncn(C)n4)nnc3c3c2C2CCC3CC2)n1,> 1000 nM
5,Cc1cccc(COc2nn3c(-c4ccco4)nnc3c3c2C2CCC3CC2)n1,1000 nM
6,Cc1noc(-c2nnc3c4c(c(OCc5ccc(C)c(C)n5)nn23)C2CCC4CC2)n1,48.6 nM

# Target: T2, GABA-A receptor; alpha-5/beta-3/gamma-2 (Homo sapiens, UniProt P18507+P28472+P31644)
# T2 sequence (P18507 whole entry): T1 sequence (P18507 whole entry)
# T2 sequence (P28472 whole entry): T1 sequence (P28472 whole entry)
# T2 sequence (P31644 whole entry): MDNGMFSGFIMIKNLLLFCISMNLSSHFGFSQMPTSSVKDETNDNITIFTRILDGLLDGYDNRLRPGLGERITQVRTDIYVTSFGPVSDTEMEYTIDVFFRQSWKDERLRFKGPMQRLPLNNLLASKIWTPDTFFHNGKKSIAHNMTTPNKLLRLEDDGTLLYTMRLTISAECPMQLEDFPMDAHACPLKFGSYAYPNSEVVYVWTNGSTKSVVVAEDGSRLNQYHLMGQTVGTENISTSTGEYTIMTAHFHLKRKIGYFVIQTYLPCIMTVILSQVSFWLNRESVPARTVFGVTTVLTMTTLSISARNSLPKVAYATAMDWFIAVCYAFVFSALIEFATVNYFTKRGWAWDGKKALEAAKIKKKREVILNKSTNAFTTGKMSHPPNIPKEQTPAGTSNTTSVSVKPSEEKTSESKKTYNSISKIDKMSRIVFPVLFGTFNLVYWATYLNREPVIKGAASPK
# Assay: Binding affinity towards human alpha-5-beta-3-gamma-2 GABA-A receptor using [3H]Ro-151788 expressed in L(tk-) cells
# Type: cell-based
# Details: not given
row,SMILES,Ki
1,Cc1noc(-c2nnc3c4c(c(OCc5ccccn5)nn23)C2CCC4CC2)n1,0.77 nM
2,Cc1noc(-c2nnc3c4c(c(OCc5ncc[nH]5)nn23)C2CCC4CC2)n1,3.8 nM
3,Cc1cccc(COc2nn3c(-c4ccccn4)nnc3c3c2C2CCC3CC2)n1,15.3 nM
4,Cc1cccc(COc2nn3c(-c4ncn(C)n4)nnc3c3c2C2CCC3CC2)n1,214 nM
5,Cc1cccc(COc2nn3c(-c4ccco4)nnc3c3c2C2CCC3CC2)n1,13 nM
6,Cc1noc(-c2nnc3c4c(c(OCc5ccc(C)c(C)n5)nn23)C2CCC4CC2)n1,0.39 nM

# Target: T3, GABA-A receptor; alpha-2/beta-3/gamma-2 (Homo sapiens, UniProt P18507+P28472+P47869)
# T3 sequence (P18507 whole entry): T1 sequence (P18507 whole entry)
# T3 sequence (P28472 whole entry): T1 sequence (P28472 whole entry)
# T3 sequence (P47869 whole entry): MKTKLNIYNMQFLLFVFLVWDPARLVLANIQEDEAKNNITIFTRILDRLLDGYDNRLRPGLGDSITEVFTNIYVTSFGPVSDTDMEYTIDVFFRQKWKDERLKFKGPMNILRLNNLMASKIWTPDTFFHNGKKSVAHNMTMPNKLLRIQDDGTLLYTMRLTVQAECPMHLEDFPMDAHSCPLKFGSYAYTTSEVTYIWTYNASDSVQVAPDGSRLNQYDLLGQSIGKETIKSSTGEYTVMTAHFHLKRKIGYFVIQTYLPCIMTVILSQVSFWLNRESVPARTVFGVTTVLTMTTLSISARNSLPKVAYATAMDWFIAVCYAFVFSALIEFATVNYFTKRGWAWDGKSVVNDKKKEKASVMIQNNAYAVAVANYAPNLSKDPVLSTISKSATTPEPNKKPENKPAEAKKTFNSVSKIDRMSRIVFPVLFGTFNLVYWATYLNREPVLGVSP
# Assay: Binding affinity towards human gamma-aminobutyric-acid A receptor alpha-2-beta-3-gamma-2 using [3H]Ro-151788 expressed in L(tk-) cells
# Type: cell-based
# Details: not given
row,SMILES,Ki
1,Cc1noc(-c2nnc3c4c(c(OCc5ccccn5)nn23)C2CCC4CC2)n1,8.5 nM
2,Cc1noc(-c2nnc3c4c(c(OCc5ncc[nH]5)nn23)C2CCC4CC2)n1,35.9 nM
3,Cc1cccc(COc2nn3c(-c4ccccn4)nnc3c3c2C2CCC3CC2)n1,227 nM
4,Cc1cccc(COc2nn3c(-c4ncn(C)n4)nnc3c3c2C2CCC3CC2)n1,> 1000 nM
5,Cc1cccc(COc2nn3c(-c4ccco4)nnc3c3c2C2CCC3CC2)n1,275 nM
6,Cc1noc(-c2nnc3c4c(c(OCc5ccc(C)c(C)n5)nn23)C2CCC4CC2)n1,9.8 nM

# Target: GABA-A receptor; alpha-5/beta-3/gamma-2 (Homo sapiens) (UniProt P18507+P28472+P31644)
# Assay: Percent change in electrophysiological response in Xenopus oocytes expressing Alpha-5-beta-3-gamma-2 GABA-A receptor
# Type: functional, cell-based
# Details: Oocyte
# Summary of the method: (§1)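 Two-electrode voltage clamp on Xenopus oocytes injected with human GABA-A subunit cDNAs, 24-72 h expression, perfused with modified Barth's medium at pH 7.5, clamped between -40 and -70 mV. The GABA EC20 was titrated against a 3 mM GABA maximum. […] Result is % change of control current, mean ± SE of ≥4 oocytes.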
row,SMILES,Efficacy
1,Cc1noc(-c2nnc3c4c(c(OCc5ccccn5)nn23)C2CCC4CC2)n1,-38%
2,Cc1noc(-c2nnc3c4c(c(OCc5ncc[nH]5)nn23)C2CCC4CC2)n1,-26%
3,Cc1noc(-c2nnc3c4c(c(OCc5ccc(C)c(C)n5)nn23)C2CCC4CC2)n1,-25%

# Target: GABA-A receptor; alpha-1/beta-3/gamma-2 (Homo sapiens) (UniProt P14867+P18507+P28472)
# Assay: Percent change in electrophysiological response in Xenopus oocytes expressing Alpha1-beta3-gamma2 GABA-A receptor
# Type: functional, cell-based
# Details: Oocyte
# Summary of the method: as §1
row,SMILES,Efficacy
1,Cc1noc(-c2nnc3c4c(c(OCc5ccc(C)c(C)n5)nn23)C2CCC4CC2)n1,1%

# Target: T4, GABA-A receptor; alpha-3/beta-3/gamma-2 (Homo sapiens, UniProt P18507+P28472+P34903)
# T4 sequence (P18507 whole entry): T1 sequence (P18507 whole entry)
# T4 sequence (P28472 whole entry): T1 sequence (P28472 whole entry)
# T4 sequence (P34903 whole entry): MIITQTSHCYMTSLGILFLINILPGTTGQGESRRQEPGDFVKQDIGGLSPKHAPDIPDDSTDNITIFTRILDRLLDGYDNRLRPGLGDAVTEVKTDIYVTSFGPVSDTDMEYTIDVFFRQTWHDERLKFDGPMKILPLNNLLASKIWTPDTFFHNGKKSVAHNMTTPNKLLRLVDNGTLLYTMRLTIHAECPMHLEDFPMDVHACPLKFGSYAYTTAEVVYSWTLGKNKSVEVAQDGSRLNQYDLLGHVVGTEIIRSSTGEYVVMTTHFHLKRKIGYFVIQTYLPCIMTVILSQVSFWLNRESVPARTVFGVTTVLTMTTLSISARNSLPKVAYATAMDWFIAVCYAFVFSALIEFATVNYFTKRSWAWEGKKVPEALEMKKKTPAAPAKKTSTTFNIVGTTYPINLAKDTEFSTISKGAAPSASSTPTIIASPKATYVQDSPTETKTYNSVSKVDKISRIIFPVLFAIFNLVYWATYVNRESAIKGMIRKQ
# Assay: Binding affinity towards human gamma-aminobutyric-acid A receptor alpha-3-beta-3-gamma-2 using [3H]Ro-151788 expressed in L(tk-) cells
# Type: cell-based
# Details: not given
row,SMILES,Ki
1,Cc1noc(-c2nnc3c4c(c(OCc5ccccn5)nn23)C2CCC4CC2)n1,3.9 nM
2,Cc1noc(-c2nnc3c4c(c(OCc5ncc[nH]5)nn23)C2CCC4CC2)n1,19.4 nM
3,Cc1cccc(COc2nn3c(-c4ccccn4)nnc3c3c2C2CCC3CC2)n1,104 nM
4,Cc1cccc(COc2nn3c(-c4ncn(C)n4)nnc3c3c2C2CCC3CC2)n1,> 1000 nM
5,Cc1cccc(COc2nn3c(-c4ccco4)nnc3c3c2C2CCC3CC2)n1,116 nM
6,Cc1noc(-c2nnc3c4c(c(OCc5ccc(C)c(C)n5)nn23)C2CCC4CC2)n1,8.6 nM

# Target: GABA-A receptor; alpha-3/beta-3/gamma-2 (Homo sapiens) (UniProt P18507+P28472+P34903)
# Assay: Percent change in electrophysiological response in Xenopus oocytes expressing Alpha3-beta3-gamma2 GABA-A receptor
# Type: functional, cell-based
# Details: Oocyte
# Summary of the method: as §1
row,SMILES,Efficacy
1,Cc1noc(-c2nnc3c4c(c(OCc5ccc(C)c(C)n5)nn23)C2CCC4CC2)n1,-21%
